Measured values collected from several papers.
Cell line: MRC5
Read-out: cell growth or viability

SMILES	technique	tested at	time	measurement	value
CC(C)(C)OC(=O)N1CCN(c2cc(-c3cnc4[nH]cc(C(=O)c5ccc(F)cc5)c4c3)ccn2)CC1	MTT	10 µM	48 h	viability	78.9%
Nc1cc(Cl)c(Cl)cc1N	–	–	72 h	IC50	> 250 µM
CC(C)=CCOc1c2occc2cc2ccc(=O)oc12	MTT	–	72 h	IC50	> 100 µM
CCOC(=O)CCn1cc(C(=O)c2ccc(F)cc2)c2cc(-c3ccc(N4CCN(C(=O)OC(C)(C)C)CC4)nc3)cnc21	MTT	10 µM	48 h	viability	92.1%
Nc1cc(Br)c(Br)cc1N	–	–	72 h	IC50	200 µM
CS(=O)(=O)N1CCN(c2ccc(-c3cnc4[nH]cc(C(=O)c5ccc(F)cc5)c4c3)cn2)CC1	MTT	10 µM	48 h	viability	79.1%
COc1c2c(cc3c1OCO3)[C@]13C=C[C@H](OC)C[C@@H]1[N@](C2)C[C@H]3OC(=O)c1ccoc1	WST-1	–	–	IC50	> 10 µM
CC1=CC(=O)c2c(O)cccc2C1=O	SRB	–	–	IC50	5.15 µM
CC(C)(C)OC(=O)N1CCN(c2ccc(-c3cnc4[nH]cc(C(=O)c5ccc(F)cc5)c4c3)cc2)CC1	MTT	10 µM	48 h	viability	78.7%
COc1c2c(cc3c1OCO3)[C@]13C=C[C@H](OC)C[C@@H]1[N@](C2)C[C@H]3OC(=O)c1ccc2ccccc2c1	WST-1	–	–	IC50	> 10 µM
N.N.[Cl][Pt][Cl]	SRB	–	–	EC50	5.8 µM
C=CCc1cc(OC)c2c(c1)OCO2	SRB	–	–	IC50	420 µM
O=c1c2ccccc2[se]n1-c1ccccc1	MTT	–	72 h	IC50	94 µM
